We go through twelve compounds from ChEMBL document CHEMBL2203028, “SAR and Lead Optimization of an HIV-1 Vif-APOBEC3G Axis Inhibitor” (ACS Med Chem Lett, 2012).

As usually defined, the IC50 is the concentration needed to halve the response being measured.

The test system of data set [1] is Human immunodeficiency virus 1. Description: Inhibition of HIV-1 GFP tagged Vif expressed in 293FT cells co-expressing HA-tagged A3G assessed as upregulation of HA-A3G expression at 50 uM incubated for 16 hrs by immunoblotting assay. The data set is classed as cell-based. In short, it runs like this:
(§1)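 293FT cells co-expressing HA-tagged A3G with GFP-tagged Vif or ΔVif were grown for 16 h with antagonist at 50 µM or without compound. Extracts were immunoblotted with anti-HA (A3G), anti-GFP (Vif) and anti-GAPDH antibodies. A3G and Vif levels were compared with untreated Vif-expressing cells. RN-18 served as positive control and choline chloride as a further control.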
For orientation: A western blot detects proteins with antibodies after separation by electrophoresis.

The subject of data set [2] is Human immunodeficiency virus 1. Description: Inhibition of HIV-1 GFP tagged Vif expressed in 293FT cells co-expressing HA-tagged A3G assessed as downregulation of GFP-Vif expression at 50 uM incubated for 16 hrs by immunoblotting assay. In kind it is cell-based. An outline of the steps: as §1
The nature of data set [3]: (§2) Inhibition of X4-tropic HIV-1 LAI Vif infected in MT4 cells assessed as inhibition of viral replication incubated for 10 to 15 days measured on every second day by reverse transcriptase assay by reverse transcriptase assay. The data set is classed as cell-based, Human immunodeficiency virus 1. An outline of the steps: (§3)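 Cells (2 x 10⁵/well) were pretreated overnight with 1 to 50 µM compound in RPMI with 10% FBS, then infected with X4-tropic HIV-1 LAI. Cultures were kept ± compound for 10-15 days. Every second day, 1/3 of supernatant was replaced with compound-containing medium, and RT activity was measured in supernatant. RN-18 served as positive control and untreated cells as negative control. There were ≥3 repeats; IC50 was calculated.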

A short description of data set [4]: (§4) Inhibition of X4 tropic HIV-1 LAI Vif infected in H9 cells assessed as inhibition of viral replication incubated for 10 to 15 days measured on every second day by reverse transcriptase assay. The data set is classed as cell-based, Human immunodeficiency virus 1. In short, it runs like this:
as §3

Another data set deals with MT4. Described as §2. In kind it is cell-based. Conditions: Human immunodeficiency virus 1. In short, it runs like this:
as §3

In the next data set the test system is H9. Described as §4. In kind it is cell-based. Conditions: Human immunodeficiency virus 1. In short, it runs like this:
as §3

A short description of data set [5]: Permeability across synthetic membrane at pH 6.2 by PAMPA assay. In kind it is ADME. In general terms: In PAMPA a lipid-coated filter parts donor from acceptor wells.
Data set [6] can be described thus: Permeability across synthetic membrane at pH 7.4 by PAMPA assay. The data set is classed as ADME.
A short description of data set [7]: Permeability across synthetic membrane at pH 5.0 by PAMPA assay. The data set is classed as ADME.
The nature of data set [8]: Cytotoxicity against human Fa2N-4 cells upto 50 uM by luminescence ATP detection assay. In kind it is cell-based.
For data set [9], the system named is Plasma. As to the kind of experiment: Plasma protein binding in human. The data set is classed as ADME, cell-free.
Data set [10] has as its system Plasma. Description: Metabolic stability in human plasma. The data set is classed as ADME, cell-free.
A short description of data set [11]: Kinetic solubility at pH 7.2 by UV spectroscopic analysis. In kind it is physicochemical. Conditions: buffer.
The next data set deals with Liver microsomes. Description: Metabolic stability in human liver microsomes. In kind it is ADME, Microsome. For orientation: Microsomes from liver hold many membrane-bound enzymes, among them those of drug oxidation.
A short description of data set [12]: Kinetic solubility at pH 6.2 by UV spectroscopic analysis. In kind it is physicochemical. Conditions: buffer.
The nature of data set [13]: Kinetic solubility at pH 5.0 by UV spectroscopic analysis. The data set is classed as physicochemical. Conditions: buffer.
The nature of data set [14]: Inhibition of X4-tropic HIV-1 LAI Vif infected in CEM cells assessed as inhibition of viral replication incubated for 14 to 21 days measured on every other day by reverse transcriptase assay. In kind it is cell-based. Conditions: Human immunodeficiency virus 1, LAI, CCRF-CEM.
Data set [15] can be described thus: Inhibition of X4-tropic HIV-1 LAI Vif infected in MT4 cells assessed as inhibition of viral replication incubated for 10 to 15 days measured on every other day by reverse transcriptase assay. Conditions: Human immunodeficiency virus 1, LAI.
[16] abbreviates: Human immunodeficiency virus 1, LAI, H9, read-out: IC50.

SMILES strings stand for the structures. Active and inactive are the calls of the source. The calls are words filed in the database; no cut-off is given here.

Turning to `COc1ccccc1NC(=O)c1ccc(C)nc1Sc1ccc([N+](=O)[O-])cc1`, the “HA-A3G upregulation (active/not active)” value in data set [1] is “Active”. Further, the “GFP-Vif downregulation activity call” value in data set [2] was “Active”. Also, the concentration for half-maximal inhibition (IC50) entry in data set [3] (mt4) was “Not Active”; in [4] (setting [16]), 1.5 µM.

Regarding `COc1ccccc1NC(=O)c1ccccc1S(=O)(=O)c1ccc([N+](=O)[O-])cc1`, the “HA-A3G upregulation (active/not active)” value in [1] was “Active”. Moreover, in [2], the “GFP-Vif downregulation activity call” value is “Active”. Besides, the concentration for half-maximal inhibition (IC50) entry was “Not Active” in data set [3] (mt4) and 1.1 µM in data set [4] (setting [16]).

Consider `COC(=O)c1ccc(NC(=O)c2ccccc2Sc2ccc([N+](=O)[O-])cc2)c(OC)c1`, for which the IC50 entry in data set [3] (mt4) was “Not Active”; in [4] (setting [16]) it was 10 µM.

On to `COc1ccccc1NC(=O)c1ccccc1Sc1ccc(C(=O)[O-])cc1.C[N+](C)(C)CCO`, for which the half-maximal inhibitory concentration (IC50) entry was “Not Active” in [3] (mt4) and 1 µM in data set [4] (setting [16]). The inhibition result with MT4 and with H9 was “inactive” throughout.

As for `COC(=O)c1ccc(Sc2ccccc2C(=O)Nc2ccccc2OC)cc1`, the inhibition result with MT4 and with H9 was “inactive” throughout.

Take `CS(=O)(=O)Oc1ccccc1NC(=O)c1ccccc1Sc1ccc([N+](=O)[O-])cc1`: the IC50 result is “Not Active” in data set [3] (mt4) and 5.6 µM in [4] (setting [16]).

On to `COc1ccccc1NC(=O)c1ccccc1S(=O)(=O)c1ccc(C(=O)[O-])cc1.C[N+](C)(C)CCO`, for which the permeability result in data set [5] is “impermeable”; in data set [6], “impermeable”; in [7], “permeable”. Moreover, the Activity entry in data set [8] is listed as “Non-toxic”. In addition, the PPB result in the data set on Plasma [9] was “Active”. The Stability result with Plasma [10] and in the data set with Liver microsomes was “Stable” throughout. In addition, the Kinetic_solubility entry in [11], in [12] and in data set [13] was “soluble” throughout. Also, in data set [1], the “HA-A3G upregulation (active/not active)” value was “inactive”. For the same compound, in data set [2], the “GFP-Vif downregulation activity call” value was “inactive”. Also, the IC50 entry in data set [3] (mt4) was “Not Active”; in data set [4] (setting [16]) it was 10 µM.

For `COc1ccccc1NC(=O)c1cccnc1Sc1ccc([N+](=O)[O-])cc1`, the figures for the IC50 entry in data set [3] (mt4) and in data set [4] (setting [16]) were “Not Active” and 10 µM, respectively.

`O=C(Nc1ccccc1I)c1ccccc1Sc1ccc([N+](=O)[O-])cc1`: the half-maximal inhibitory concentration (IC50) result is “Not Active” in [3] (mt4) and 4.3 µM in data set [4] (setting [16]).

As to `COc1ccccc1NC(=O)c1ccc(Sc2ccc([N+](=O)[O-])cc2)cc1Cl`, the “HA-A3G upregulation (active/not active)” value in data set [1] was “Active”. The “GFP-Vif downregulation activity call” value in data set [2] was “Active”. The IC50 result in [3] (mt4) is “Not Active”; in data set [4] (setting [16]), 2.5 µM.

`COc1ccccc1NC(=O)c1ccccc1Sc1ccc([N+](=O)[O-])cc1`: the “HA-A3G upregulation (active/not active)” value in [1] is “Active”. Also, the “GFP-Vif downregulation activity call” value in data set [2] is “Active”. The IC50 entry in [3] (mt4) is “Not Active”; in [4] (setting [16]), 6 µM; in data set [14] it was 4.5 µM; in [15] it was greater than 100 µM.

As for `COc1ccccc1NC(=O)c1ccccc1Cl`, in data set [1], the “HA-A3G upregulation (active/not active)” value was “inactive”. For the same compound, the “GFP-Vif downregulation activity call” value in [2] is “inactive”. The 50% inhibitory concentration (IC50) in data set [3] (Human immunodeficiency virus 1, LAI, MT4, read-out: IC50) is greater than 50 µM; in [4] (h9), “Not Active”.
